Source: ChEMBL document CHEMBL1817593, “C5'-Alkyl Substitution Effects on Digitoxigenin α-l-Glycoside Cancer Cytotoxicity” (ACS Med Chem Lett, 2011)
The source made the active and inactive calls. The calls are words filed in the database; no cut-off is given here.

How the values were obtained:
[1] = test system: NCI-H460; test: Induction of apoptosis in human NCI-H460 cells in serum free medium at 50 nM after 12 hrs by Hoechst 33342/propidium iodide staining based fluorescence microscopy; assay type: functional
Outline: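 NCI-H460 cells exposed to a single 50 nM concentration for 12 h. Cells stained with Hoechst 33342 and propidium iodide. Blue cells with condensed or fragmented nuclei were scored as apoptotic and red, ruptured cells as necrotic. Result given as % apoptotic cell death; N = 6, one-way ANOVA.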

[2] = test system: NCI-H460; test: Cytotoxicity against human NCI-H460 cells assessed as cell death in serum free medium at 50 nM after 12 hrs by Hoechst 33342/propidium iodide staining based fluorescence microscopy; assay type: functional
Outline: (§1)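 NCI-H460 human lung cancer cells exposed 12 h to 10 nM–10 μM drug, including a 50 nM single-concentration test. Nuclei were stained with Hoechst 33342 and necrotic cells with propidium iodide. Apoptotic cells were scored by condensed or fragmented blue nuclei and necrotic cells by red PI staining. Total cell death (apoptosis plus necrosis) was recorded; N = 6.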

[3] = test system: NCI-H460; test: Cytotoxicity against human NCI-H460 cells assessed as cell viability at 500 nM after 48 hrs by MTT assay; assay type: functional; settings: NCI-H460, 48 h, read-out: Activity
Outline: (§2)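 Viability of NCI-H460 cells was measured by MTT (mitochondrial enzymatic activity) after 48 h exposure, within a dose series spanning 1 nM–10 μM. N = 9, analysed by two-way ANOVA.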

[4] = test system: NCI-H460; test: Cytotoxicity against human NCI-H460 cells assessed as cell death in serum free medium at 75 nM after 12 hrs by Hoechst 33342/propidium iodide staining based fluorescence microscopy; assay type: functional; outline: as §1
[5] = test system: NCI-H460; test: Cytotoxicity against human NCI-H460 cells assessed as cell viability at 1 nM after 48 hrs by MTT assay; assay type: functional; settings: NCI-H460, 48 h, read-out: Activity; outline: as §2
[6] = test system: NCI-H460; test: Cytotoxicity against human NCI-H460 cells assessed as cell death in serum free medium at 10 nM after 12 hrs by Hoechst 33342/propidium iodide staining based fluorescence microscopy; assay type: functional; outline: as §1
[7] = test system: NCI-H460; test: Cytotoxicity against human NCI-H460 cells assessed as cell viability at 25 nM after 48 hrs by MTT assay; assay type: functional; settings: NCI-H460, 48 h, read-out: Activity; outline: as §2
[8] = test system: NCI-H460; test: Cytotoxicity against human NCI-H460 cells assessed as cell death in serum free medium at 10000 nM after 12 hrs by Hoechst 33342/propidium iodide staining based fluorescence microscopy; assay type: functional; outline: as §1
[9] = test system: NCI-H460; test: Cytotoxicity against human NCI-H460 cells assessed as cell viability at 10 nM after 48 hrs by MTT assay; assay type: functional; settings: NCI-H460, 48 h, read-out: Activity; outline: as §2
[10] = test system: NCI-H460; test: Cytotoxicity against human NCI-H460 cells assessed as cell death in serum free medium at 250 nM after 12 hrs by Hoechst 33342/propidium iodide staining based fluorescence microscopy; assay type: functional; outline: as §1
[11] = test system: NCI-H460; test: Cytotoxicity against human NCI-H460 cells assessed as cell death in serum free medium at 1000 nM after 12 hrs by Hoechst 33342/propidium iodide staining based fluorescence microscopy; assay type: functional; outline: as §1
[12] = test system: NCI-H460; test: Cytotoxicity against human NCI-H460 cells assessed as cell viability at 1000 nM after 48 hrs by MTT assay; assay type: functional; settings: NCI-H460, 48 h, read-out: Activity; outline: as §2
[13] = test system: NCI-H460; test: Cytotoxicity against human NCI-H460 cells assessed as cell death in serum free medium at 500 nM after 12 hrs by Hoechst 33342/propidium iodide staining based fluorescence microscopy; assay type: functional; outline: as §1
[14] = test system: NCI-H460; test: Cytotoxicity against human NCI-H460 cells assessed as cell viability at 100 nM after 48 hrs by MTT assay; assay type: functional; settings: NCI-H460, 48 h, read-out: Activity; outline: as §2
[15] = test system: NCI-H460; test: Growth inhibition of human NCI-H460 cells after 48 hrs by MTT assay; assay type: functional
Outline: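 NCI-H460 viability measured by MTT (mitochondrial enzymatic activity) after 48 h exposure at 1 nM to 10 μM. GI50 derived from dose-response curves, with N = 9 and two-way ANOVA. Values are the mean of three independent experiments with duplicate determinations.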

[16] = test system: NCI-H460; test: Cytotoxicity against human NCI-H460 cells assessed as cell death in serum free medium at 100 nM after 12 hrs by Hoechst 33342/propidium iodide staining based fluorescence microscopy; assay type: functional; outline: as §1
[17] = test system: NCI-H460; test: Cytotoxicity against human NCI-H460 cells assessed as cell death in serum free medium at 25 nM after 12 hrs by Hoechst 33342/propidium iodide staining based fluorescence microscopy; assay type: functional; outline: as §1
[18] = test system: NCI-H460; test: Cytotoxicity against human NCI-H460 cells assessed as cell viability at 50 nM after 48 hrs by MTT assay; assay type: functional; settings: NCI-H460, 48 h, read-out: Activity; outline: as §2
[19] = test system: NCI-H460; test: Induction of apoptosis in human NCI-H460 cells in serum free medium after 12 hrs by Hoechst 33342/propidium iodide staining based fluorescence microscopy; assay type: functional, cell-based; settings: for IC50: NCI-H460, 12 h
Outline: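 NCI-H460 cells treated for 12 h at 10 nM to 10 μM. Total cell death (apoptosis plus necrosis) scored by Hoechst 33342/propidium iodide staining, with N = 6 and two-way ANOVA. IC50 obtained by nonlinear regression. Table values are the mean of three independent experiments with duplicate determinations.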

[20] = test system: NCI-H460; test: Cytotoxicity against human NCI-H460 cells assessed as cell viability after 48 hrs by MTT assay; assay type: functional; settings: NCI-H460, 48 h
Outline: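 NCI-H460 cells were exposed to drug for 48 h, and viability was read by MTT as mitochondrial enzymatic activity. GI50 was derived from dose-response curves (1 nM–10 μM). Values are from three independent experiments with duplicate determinations, given with standard error of the mean.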

[21] = test system: RXF 393; test: Cytotoxicity against human RXF393 cells after 48 hrs by sulforhodamine B assay; assay type: functional; settings: RXF 393, 48 h
[22] = test system: BT-549; test: Cytotoxicity against human BT549 cells after 48 hrs by sulforhodamine B assay; assay type: functional; settings: BT-549, 48 h
[23] = test system: CAKI-1; test: Cytotoxicity against human Caki1 cells after 48 hrs by sulforhodamine B assay; assay type: functional; settings: CAKI-1, 48 h
[24] = test system: SF-539; test: Cytotoxicity against human SF539 cells after 48 hrs by sulforhodamine B assay; assay type: functional; settings: SF-539, 48 h
[25] = test system: HCC 2998; test: Cytotoxicity against human HCC2998 cells after 48 hrs by sulforhodamine B assay; assay type: functional; settings: HCC 2998, 48 h
[26] = test system: CCRF-CEM; test: Cytotoxicity against human CCRF-CEM cells after 48 hrs by sulforhodamine B assay; assay type: functional
[27] = test system: U-251; test: Cytotoxicity against human U251 cells after 48 hrs by sulforhodamine B assay; assay type: functional; settings: U-251, 48 h
[28] = test system: MDA-MB-435; test: Cytotoxicity against human MDA-MB-435 breast cancer cells after 48 hrs by sulforhodamine B assay; assay type: functional; settings: MDA-MB-435, 48 h
[29] = test system: NCI-H460; test: Ratio of digitoxin IC50 to compound IC50 for human NCI-H460 cells after 12 hrs by Hoechst 33342/propidium iodide staining based fluorescence microscopy; assay type: functional
[30] = test system: K562; test: Cytotoxicity against human K562 cells after 48 hrs by sulforhodamine B assay; assay type: functional; settings: K562, 48 h
[31] = test system: T47D; test: Cytotoxicity against human T47D cells after 48 hrs by sulforhodamine B assay; assay type: functional
[32] = test system: SK-MEL-2; test: Cytotoxicity against human SK-MEL-2 cells after 48 hrs by sulforhodamine B assay; assay type: functional
[33] = test system: HL-60(TB); test: Cytotoxicity against human HL-60(TB) cells after 48 hrs by sulforhodamine B assay; assay type: functional; settings: HL-60, 48 h
[34] = test system: HCT-116; test: Cytotoxicity against human HCT116 cells after 48 hrs by sulforhodamine B assay; assay type: functional
[35] = test system: OVCAR-5; test: Cytotoxicity against human OVCAR5 cells after 48 hrs by sulforhodamine B assay; assay type: functional; settings: OVCAR-5, 48 h
[36] = test system: NCI/ADR-RES; test: Cytotoxicity against human NCI/ADR-RES cells after 48 hrs by sulforhodamine B assay; assay type: functional
[37] = test system: IGROV-1; test: Cytotoxicity against human IGROV1 cells after 48 hrs by sulforhodamine B assay; assay type: functional; settings: IGROV-1, 48 h
[38] = test system: OVCAR-8; test: Cytotoxicity against human OVCAR8 cells after 48 hrs by sulforhodamine B assay; assay type: functional; settings: OVCAR-8, 48 h

| SMILES | Activity [1] | Activity [2] | viability at 0.5 µM [3] | Activity [4] | viability at 0.001 µM [5] | Activity [6] | viability at 0.025 µM [7] | Activity [8] | viability at 0.01 µM [9] | Activity [10] | Activity [11] | viability at 1 µM [12] | Activity [13] | viability at 0.1 µM [14] | GI50 [15] | GI50 ([15]; NCI-H460, 48 h) | Activity [16] | Activity [17] | viability at 0.05 µM [18] | Activity [19] | other results |
| --- | --- | --- | --- | --- | --- | --- | --- | --- | --- | --- | --- | --- | --- | --- | --- | --- | --- | --- | --- | --- | --- |
| CC[C@@H]1O[C@@H](O[C@H]2CC[C@@]3(C)[C@H](CC[C@@H]4[C@@H]3CC[C@]3(C)[C@@H](C5=CC(=O)OC5)CC[C@]43O)C2)CC[C@H]1O | 18.75% | 22.56% | 5.41% | 39.69% | 73.3% | 13.46% | 9.23% | 100% | 20.6% | 87.87% | 100% | 4.5% | 99.58% | 6.81% | Dose-dependent effect | 2 nM | 69.05% | 19.43% | 8.21% | Dose-dependent effect | IC50 [19]: 87.3 nM; GI50 [20]: 2.19 nM |
| C[C@@H]1O[C@@H](O[C@H]2CC[C@@]3(C)[C@H](CC[C@@H]4[C@@H]3CC[C@]3(C)[C@@H](C5=CC(=O)OC5)CC[C@]43O)C2)CC[C@H]1O [RAMNODIGIN] | 42.463% | 52.04% | 3.69% | 77.04% | 77% | 18.12% | 7.14% | 100% | 13.9% | 100% | 100% | 3.25% | 100% | 5% | Dose-dependent effect | 2 nM | 98.61% | 22.09% | 6.18% | Dose-dependent effect | GI50 [21]: 1.22 nM; GI50 [22]: 2.41 nM; GI50 [23]: 3.32 nM; GI50 [24]: 7.8 nM; GI50 [25]: 16.5 nM; GI50 [26]: 8.49 nM; GI50 [27]: 12.7 nM; GI50 [28]: 21 nM; Ratio IC50 [29]: 4; GI50 [30]: 19.5 nM; GI50 [31]: 20.6 nM; GI50 [32]: inactive; GI50 [33]: 2.96 nM; GI50 [34]: inactive; GI50 [35]: 17.4 nM; IC50 [19]: 51.7 nM; GI50 [36]: 4.12 nM; GI50 [37]: 5.23 nM; GI50 [38]: 2.5 nM; GI50 [20]: 1.93 nM |
| C[C@@H]1O[C@@H](O[C@H]2CC[C@@]3(C)[C@H](CC[C@@H]4[C@@H]3CC[C@]3(C)[C@@H](C5=CC(=O)OC5)CC[C@]43O)C2)[C@H](O)[C@H](O)[C@H]1O | 41.603% | 48.79% | 5.81% | 78.16% | 77.8% | 16.47% | 8.72% | 100% | 11.8% | 100% | 100% | 5.46% | 100% | 6.11% | Dose-dependent effect | 2 nM | 89.5% | 24.53% | 7.16% | Dose-dependent effect | Ratio IC50 [29]: 4; IC50 [19]: 51.7 nM; GI50 [20]: 2.1 nM |
